Assay results: ChEMBL document CHEMBL4602702, “Red-Emitting Dibenzodiazepinone Derivatives as Fluorescent Dualsteric Probes for the Muscarinic Acetylcholine M2 Receptor” (J Med Chem, 2020)

Legend:
[1] = molecular target: T1, Muscarinic acetylcholine receptor M4 (Homo sapiens, UniProt P08173); assay: Antagonist activity at human muscarinic M4 receptor expressed in HEK293 cells co-expressing HA-Galphaq/i5 assessed as inhibition of carbachol-induced IP1 accumulation at 22 degree C pre-incubated for 180 mins followed by carbachol addition and further incubated at 37 degree C for 90 mins by HTRF assay; type: functional, cell-based
T1 sequence (P08173 whole entry): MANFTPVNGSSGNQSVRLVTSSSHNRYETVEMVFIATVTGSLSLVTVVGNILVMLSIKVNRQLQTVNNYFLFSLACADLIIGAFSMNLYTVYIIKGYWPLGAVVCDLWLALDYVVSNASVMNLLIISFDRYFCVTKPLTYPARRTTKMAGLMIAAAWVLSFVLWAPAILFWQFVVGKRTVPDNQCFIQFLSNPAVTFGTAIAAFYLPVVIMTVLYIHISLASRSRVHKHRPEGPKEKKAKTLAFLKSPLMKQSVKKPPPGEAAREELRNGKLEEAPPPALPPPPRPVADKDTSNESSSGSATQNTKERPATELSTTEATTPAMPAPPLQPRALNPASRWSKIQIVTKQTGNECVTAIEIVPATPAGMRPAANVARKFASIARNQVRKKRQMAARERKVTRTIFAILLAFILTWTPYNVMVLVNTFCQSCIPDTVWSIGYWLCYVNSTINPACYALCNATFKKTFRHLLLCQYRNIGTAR

[2] = molecular target: T2, Muscarinic acetylcholine receptor M2 (Homo sapiens, UniProt P08172); assay: Binding affinity to human muscarinic M2 receptor expressed in CHO-K9 cells incubated in dark measured after 60 mins by Hoechst H33342 dye based confocal plate reader assay; type: cell-based
T2 sequence (P08172 whole entry): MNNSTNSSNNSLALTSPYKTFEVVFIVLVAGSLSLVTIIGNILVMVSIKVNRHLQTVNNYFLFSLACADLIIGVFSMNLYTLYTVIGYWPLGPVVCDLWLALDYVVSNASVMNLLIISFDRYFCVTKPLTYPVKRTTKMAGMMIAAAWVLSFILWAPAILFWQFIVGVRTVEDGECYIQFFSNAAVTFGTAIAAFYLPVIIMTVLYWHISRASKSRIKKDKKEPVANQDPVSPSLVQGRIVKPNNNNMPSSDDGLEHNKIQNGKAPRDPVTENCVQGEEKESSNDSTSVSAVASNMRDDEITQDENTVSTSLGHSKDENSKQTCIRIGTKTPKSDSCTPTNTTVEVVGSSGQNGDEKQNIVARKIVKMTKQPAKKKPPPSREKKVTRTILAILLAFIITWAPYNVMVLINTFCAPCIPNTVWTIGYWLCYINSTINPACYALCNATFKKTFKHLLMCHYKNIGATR
Procedure, shortened: (§1)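 Live CHO-hMxR cells (M1 or M2) incubated with fluorescent ligand at 22 °C in the dark for 1 h, washed, then imaged at once by high-content confocal plate reader.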

[3] = molecular target: T2, Muscarinic acetylcholine receptor M2; assay: Binding affinity to human muscarinic M2 receptor expressed in […] cells incubated in dark at 22 degree C for 2 hrs by FACSCalibur flow cytometric saturation binding study; type: cell-based
[4] = molecular target: T2, Muscarinic acetylcholine receptor M2; assay: Binding affinity to human muscarinic M2 receptor expressed in […] cells at 22 +/- 1 degree C preincubated for 120 mins followed by atropine addition by flow cytometric saturation binding study; type: cell-based
[5] = molecular target: T1, Muscarinic acetylcholine receptor M4; assay: Displacement of [3H]-NMS from human muscarinic M4 receptor stably expressed in CHO-K9 cells by radioligand competitive binding assay; type: cell-based
Procedure, shortened: (§2)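 Equilibrium competition binding at live CHO-hMxR cells with [3H]NMS at M1 0.2, M2 0.2, M3 0.2, M4 0.1, M5 0.3 nM. […] Four-parameter logistic fit converted to pKi; at least three experiments in triplicate (some two).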

[6] = molecular target: T3, Muscarinic acetylcholine receptor M2 (Homo sapiens) (UniProt P08172); assay: Binding affinity to human muscarinic M2 receptor expressed in CHO-K9 cells assessed as observed association rate constant at 22 +/- 1 degree C incubated under shaking condition in dark for 1 to 300 mins by flow cytometric saturation binding study; type: cell-based
T3 sequence (whole entry): T2 sequence (P08172 whole entry)

[7] = molecular target: T2, Muscarinic acetylcholine receptor M2; assay: Displacement of [3H]-NMS from human muscarinic M2 receptor stably expressed in CHO-K9 cells by radioligand competitive binding assay; type: cell-based; procedure, shortened: as §2
[8] = molecular target: T3, Muscarinic acetylcholine receptor M2 (Homo sapiens); assay: Binding affinity to human muscarinic M2 receptor expressed in CHO-K9 cells assessed as dissociation rate constant at 22 +/- 1 degree C preincubated for 120 mins followed by atropine addition by flow cytometric saturation binding study; type: cell-based
Procedure, shortened: (§3)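 Dissociation followed by flow cytometry at 22 °C over 9 h. koff from three-parameter incomplete monophasic decline fit; three or four experiments in duplicate.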

[9] = molecular target: T4, Muscarinic acetylcholine receptor M1 (Homo sapiens, UniProt P11229); assay: Binding affinity to human muscarinic M1 receptor expressed in CHO-K9 cells incubated in dark measured after 60 mins by Hoechst H33342 dye based confocal plate reader assay; type: cell-based; procedure, shortened: as §1
T4 sequence (P11229 whole entry): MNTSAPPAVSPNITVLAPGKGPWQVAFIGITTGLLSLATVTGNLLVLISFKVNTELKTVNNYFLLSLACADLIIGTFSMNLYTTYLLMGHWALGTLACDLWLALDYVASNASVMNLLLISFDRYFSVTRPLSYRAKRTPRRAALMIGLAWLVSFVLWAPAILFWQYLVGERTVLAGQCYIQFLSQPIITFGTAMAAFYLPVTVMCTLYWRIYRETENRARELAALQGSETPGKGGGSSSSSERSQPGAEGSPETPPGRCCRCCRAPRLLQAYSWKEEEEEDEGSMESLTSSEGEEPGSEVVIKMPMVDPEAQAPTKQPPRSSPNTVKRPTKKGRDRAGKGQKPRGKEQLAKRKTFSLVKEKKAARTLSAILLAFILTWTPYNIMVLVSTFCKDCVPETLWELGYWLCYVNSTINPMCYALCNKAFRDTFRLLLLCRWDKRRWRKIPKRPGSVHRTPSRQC

[10] = molecular target: T2, Muscarinic acetylcholine receptor M2; assay: Binding affinity to human muscarinic M2 receptor expressed in […] cells at 22 +/- 1 degree C preincubated for 180 mins followed by atropine addition by flow cytometric kinetic binding study
[11] = molecular target: T4, Muscarinic acetylcholine receptor M1; assay: Binding affinity to human muscarinic M1 receptor expressed in CHO-K9 cells incubated in dark at 22 degree C for 2 hrs by FACSCalibur flow cytometric saturation binding study; type: cell-based
[12] = molecular target: T3, Muscarinic acetylcholine receptor M2 (Homo sapiens); assay: Binding affinity to human muscarinic M2 receptor expressed in CHO-K9 cells assessed as dissociation rate constant at 22 +/- 1 degree C preincubated for 180 mins followed by atropine addition by flow cytometric saturation binding study; type: cell-based; procedure, shortened: as §3
[13] = molecular target: T1, Muscarinic acetylcholine receptor M4; assay: Binding affinity to human muscarinic M4 receptor expressed in […] cells incubated in dark at 22 degree C for 2 hrs by FACSCalibur flow cytometric saturation binding study; type: cell-based
[14] = molecular target: T3, Muscarinic acetylcholine receptor M2 (Homo sapiens); assay: Binding affinity to human muscarinic M2 receptor expressed in CHO-K9 cells assessed as dissociation rate constant at 22 +/- 1 degree C preincubated for 110 mins followed by atropine addition by flow cytometric saturation binding study; type: cell-based; procedure, shortened: as §3
[15] = molecular target: T2, Muscarinic acetylcholine receptor M2; assay: Binding affinity to human muscarinic M2 receptor expressed in […] cells at 22 +/- 1 degree C preincubated for 110 mins followed by atropine addition by flow cytometric saturation binding study; type: cell-based

| IC50 [1] [nM] | Kd ([2]; read-out: Kd) [nM] | Kd ([2]; read-out: pKd (converted)) [nM] | Kd ([3]; read-out: Kd) [nM] | Kd ([3]; read-out: pKd (converted)) [nM] | Kd [4] [nM] | Ki [5] [nM] | K [6] [min⁻¹] | Ki [7] [nM] | K [8] [min⁻¹] | Kd [9] [nM] | Kd [10] [nM] | Kd [11] [nM] | K [12] [min⁻¹] | Kd [13] [nM] | K [14] [min⁻¹] | Kd [15] [nM] | SMILES |
| --- | --- | --- | --- | --- | --- | --- | --- | --- | --- | --- | --- | --- | --- | --- | --- | --- | --- |
| 138 | 12.6 | 11.5 | 4.1 | 4.47 | 1.9 | 4.47 | 0.026 | 0.794 | 0.0069 | 26.3 | – | – | – | – | – | – | CC1(C)C(/C=C/C=C/C=C2/N(CCCCCC(=O)NCCNC(=O)CCc3cn(CCCCC4CCN(CC(=O)N5c6ccccc6NC(=O)c6ccccc65)CC4)cn3)c3ccc(S(=O)(=O)O)cc3C2(C)C)=[N+](CCCCS(=O)(=O)[O-])c2ccccc21.O=C(O)C(F)(F)F |
| 102 | 5.3 | 4.68 | 0.8 | 0.891 | – | 2.14 | 0.014 | 0.525 | – | – | 0.48 | 6.46 | 0.0045 | 9.55 | – | – | CC1(C)C(/C=C/C=C/C=C2/N(CCCCCC(=O)NCCN3CCN(CCCCC4CCN(CC(=O)N5c6ccccc6NC(=O)c6ccccc65)CC4)CC3)c3ccc(S(=O)(=O)O)cc3C2(C)C)=[N+](CCCCS(=O)(=O)[O-])c2ccccc21.O=C(O)C(F)(F)F.O=C(O)C(F)(F)F |
| 37.2 | 2.9 | 5.62 | 3.2 | 3.09 | – | 2.88 | 0.024 | 0.631 | – | 10 | – | – | – | – | 0.0031 | 1.4 | CC1(C)C(/C=C/C=C/C=C2/N(CCCCCC(=O)NCc3cc(C(=O)NCCNC(=O)CCc4cn(CCCCC5CCN(CC(=O)N6c7ccccc7NC(=O)c7ccccc76)CC5)cn4)cc(C(=O)NCCNC(=O)CCc4cn(CCCCC5CCN(CC(=O)N6c7ccccc7NC(=O)c7ccccc76)CC5)cn4)c3)c3ccc(S(=O)(=O)O)cc3C2(C)C)=[N+](CCCCS(=O)(=O)[O-])c2ccccc21.O=C(O)C(F)(F)F.O=C(O)C(F)(F)F.O=C(O)C(F)(F)F |
